High-throughput results from PubChem.
Shown are actives, neighbours in structure and some others; about 2% of the full set was active somewhere.
ASAP1 inh – ASAP1 ArfGAP inhibition | ASAP1-stimulated ARF1 GTP hydrolysis, GDP FP detection | inhibition, % at 16.5 µM | 360,000 tested, 0.19% active | AID 624377; in the data active means inhibition above about 25%;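 further: 0% = vehicle with enzyme and substrate and 100% = no enzyme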
TCR-CD3 inh – human TCR-CD3 binding inhibition; TAMRA-labeled TCR probe fluorescence, biochemical; inhibition, % at 9.4 µM; 360,000 tested, 0.37% active; in the data active means inhibition above about 19%;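 further: recombinant mutant TCR 2C K166C tagged with TAMRA read by polarization; 0% = receptor in buffer alone and 100% = receptor with positive control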
UHRF1 binding – human UHRF1 methylated DNA binding inhibitors. UHRF1 binding to methylated oligo, TR-FRET. inhibition, % at 4.4 µM. 370,000 tested, 0.75% active;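 further: UHRF1 SRA domain binding a hemimethylated CpG hairpin DNA probe; 0% = median of test compound wells and 100% = reference inhibitor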
LEDGF integ inh – blocks HIV-1 LEDGF/p75-dependent DNA integration; 370,000 tested, 0.64% active; TR-FRET IN-LEDGF/p75 DNA integration, Eu/Cy5; inhibition, % at 3.7 µM; AID 743269;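 active means inhibition above the screen-wide mean plus 3 SD, cut at about 13% in these data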;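 further: signal is the Cy5 over europium emission ratio at 671 and 618 nm; 0% = plate median of compound wells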
ARFGAP1 inh – rat ARFGAP1 inhibition; Q62848; Arfgap1-stimulated ARF1 GTP hydrolysis, GDP FP detection; inhibition, % at 16.5 µM; 360,000 tested, 0.26% active; AID 651572;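 active means inhibition above a per-plate limit, mean inhibition of low control wells plus 3 SD, cut at about 25% in these data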;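 further: 0% = DMSO wells with enzyme and 100% = wells lacking Arfgap1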
Target sequence (Q62848 1-136 limits assumed): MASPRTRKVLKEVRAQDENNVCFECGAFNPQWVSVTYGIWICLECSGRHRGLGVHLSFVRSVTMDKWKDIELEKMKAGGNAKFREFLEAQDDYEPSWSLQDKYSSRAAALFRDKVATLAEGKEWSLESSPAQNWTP
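Material: rat Arfgap1 catalytic domain, aa 1-136; also added: human ARF1(Δ1-17)-GTP substrate; compound dosing: one concentration, 16.5 µM, DMSO 1.26%; incubation: GTP hydrolysis reaction 2 h at 25 °C; measured by: Tracer-displacement fluorescence polarization with EDTA stop, 620/688 nm; evaluation: % inhibition from polarization; repeats: one replicate per compound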
MBD2 DNA inh – MBD2-methylated oligo binding inhibition. TR-FRET, MBD2 binding to methylated oligonucleotide. Q9UBB5. inhibition, % at 4.4 µM. AID 686964. 370,000 tested, 0.31% active; in the data active means inhibition above about 13%
UHRF1 DNA bind – UHRF1 methyl-oligo binding inhibition as MBD2 counter-screen. shares compounds with MBD2 DNA inh. UHRF1 binding to methylated oligonucleotide, TR-FRET. inhibition, % at 4.4 µM. 1,000 tested, 25% active. AID 720530;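 further: UHRF1 SRA domain binding a labeled hemimethylated CpG hairpin DNA; 0% = vehicle only and 100% = reference inhibitor with vehicle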
MBD2 confirm – confirmation of human MBD2-DBD methylated oligonucleotide binding inhibitors | shares compounds with MBD2 DNA inh | TR-FRET MBD2-DBD binding to methylated oligonucleotide | inhibition, % at 4.4 µM | 1,000 tested, 26% active; in the data active means inhibition above about 14%
Starred values were filed as active, the others as inactive; . = no result given. Unless noted, no stated cut-off is given here; in the data, active means inhibition above about 21%; inactive means the rest.

SMILES | ASAP1 inh | TCR-CD3 inh | UHRF1 binding | LEDGF integ inh | ARFGAP1 inh | MBD2 DNA inh | UHRF1 DNA bind | MBD2 confirm
COc1ccc2c(=O)c3c(=O)n(-c4ccccc4)c(-c4ccc(C)cc4)nc3oc2c1 | -1 | -1 | 11 | -1 | 9 | 19* | 18 | 68*
CC(C)(C)C(=O)NC1CCN(S(=O)(=O)c2ccccc2F)CC1 | -2 | 3 | -1 | 4 | 1 | 15* | 7 | 3
c1ccc(-c2csc(Nc3cccnc3)n2)nc1 | -14 | 0 | -3 | -3 | 1 | 27* | 0 | 2
COc1ccc(C)cc1NC(=O)C1CCN(C(=O)c2ccco2)CC1 | -14 | 0 | -2 | 3 | 6 | 14* | 9 | 3
CC(=O)Nc1sc2c(c1-c1nc3ccccc3s1)CCN(C)C2 | . | . | 1 | 2 | . | 28* | 15 | 42*
Cn1nc(-c2ccccn2)nc2c(=O)n(C)c(=O)nc1-2 | -1 | -8 | 11 | -24 | -6 | 14* | -11 | 13
O=C(O)c1ccccc1C(=O)c1ccc2c(c1)N(Cc1ccc(Cl)c(Cl)c1)C(=O)CO2 | 9 | 0 | -2 | 0 | -9 | -1 | . | .
Cc1ccc(S(=O)(=O)N2CCC(C(=O)OC(C)C(=O)N(C)c3ccccc3)CC2)cc1C (stereo not given) | 10 | 3 | 11 | 5 | 0 | 7 | . | .
Cc1ccc(C(=O)NCC(=O)NC2CCC(C)CC2)s1 (stereo not given) | -17 | 9 | -1 | 0 | -7 | 98* | 4 | 1
O=C(c1ccc(Br)cc1)c1coc2ccc(O)cc12 | 7 | 3 | -5 | 4 | -5 | -3 | . | .
CC(=O)Nc1ccccc1-c1ccc(C)o1 | -4 | -3 | -2 | 1 | 0 | 19* | 8 | 2
CC(=O)Nc1sc2c(c1-c1nc3ccccc3s1)CN(C(C)C)CC2 | -1 | 7 | 3 | 2 | 5 | 36* | 24* | 57*
CC(C)CSc1ncccc1-c1nc2ccccc2[nH]1 | . | . | 0 | -2 | . | 3 | . | .
Cc1ccc(S(=O)(=O)/N=C2/NC(=O)/C(=C\c3ccco3)S2)cc1 | 18 | 15 | 7 | 8 | -18 | -4 | . | .
CCCn1nnc(NC(=O)COc2ccc(Cl)cc2)n1 | -11 | -7 | 23* | 1 | 3 | 14* | 6 | 2
Cc1ccc(CSCCNC(=O)c2ccc(NS(C)(=O)=O)cc2)cc1 | -8 | 5 | 2 | -2 | 7 | 3 | . | .
COCCCN1C(=O)C(CC(=O)NCCc2ccccn2)CC(C(=O)N2CCCCCC2)=C1C (stereo not given) | 12 | 0 | 2 | 1 | 2 | 4 | . | .
CCCCn1c(N)c(N(CCOC)C(=O)C(C)N2C(=O)c3ccccc3C2=O)c(=O)[nH]c1=O (stereo not given) | -8 | 3 | 0 | -2 | -3 | -2 | . | .
COc1ccc(NC(=O)C2(C)CCN2CCOc2ccc(C)cc2)cc1OC (stereo not given) | 1 | 0 | 0 | 0 | -6 | 2 | . | .
COCCCNc1cc(C)nc2ccccc12 | 1 | 15 | 0 | -6 | 5 | -5 | . | .
C=CCn1c(C)cc(C(=O)CSc2nc3ccccc3[nH]2)c1C | -9 | -8 | -3 | -2 | -15 | 20* | 9 | 2
O=C(O)CC1CC(O)CCC1=O (stereo not given) | 5 | -1 | 4 | -1 | -11 | 28* | 8 | 1
c1ccc2c(c1)c1c(c3ccccc32)CN2CCCC2C1 (stereo not given) | -12 | -2 | 26* | 5 | -19 | 36* | 34* | 49*
O=c1c2cc([N+](=O)[O-])cc([N+](=O)[O-])c2[nH]n1-c1ccccc1 | -2 | -4 | -9 | -8 | 10 | -8 | . | .
